Publication PMC9052103 (RSC Advances, 2020)
Where two headings read alike, the source gives them in different places.

Key:
[1] = system: S. aureus ATCC BAA-44; experiment: MIC, 96-well microtiter broth dilution; assay type: cell-based
[2] = system: E. faecalis ATCC 29212; experiment: MIC, 96-well microtiter broth dilution; assay type: cell-based
[3] = system: B. subtilis 168; experiment: MIC, 96-well microtiter broth dilution; assay type: cell-based
[4] = system: K. pneumoniae ATCC BAA-2470; experiment: MIC, 96-well microtiter broth dilution; assay type: cell-based; conditions: NDM-1 expressing strain
[5] = system: E. cloacae ATCC BAA-1143; experiment: MIC, 96-well microtiter broth dilution; assay type: cell-based; conditions: AmpC beta-lactamase expressing strain
[6] = system: E. coli ATCC 25922; experiment: MIC, 96-well microtiter broth dilution; assay type: cell-based
[7] = system: S. aureus ATCC 43300; experiment: MIC, 96-well microtiter broth dilution; assay type: cell-based
[8] = system: S. aureus ATCC BAA-1747; experiment: MIC, 96-well microtiter broth dilution; assay type: cell-based
[9] = system: S. aureus ATCC BAA-41; experiment: MIC, 96-well microtiter broth dilution; assay type: cell-based
[10] = system: S. epidermidis ATCC 12228; experiment: MIC, 96-well microtiter broth dilution; assay type: cell-based
[11] = system: E. faecium ATCC 49624; experiment: MIC, 96-well microtiter broth dilution; assay type: cell-based
[12] = system: P. aeruginosa ATCC BAA-2108; experiment: MIC, 96-well microtiter broth dilution; assay type: cell-based; conditions: Multi-drug resistant strain
[13] = system: S. aureus ATCC 29213; experiment: MIC, 96-well microtiter broth dilution; assay type: cell-based; conditions: for MIC: Staphylococcus aureus
[14] = system: A. baumannii ATCC 19606; experiment: MIC, 96-well microtiter broth dilution; assay type: cell-based; conditions: Multi-drug resistant strain
[15] = system: E. faecium ATCC 700221; experiment: MIC, 96-well microtiter broth dilution; assay type: cell-based
[16] = system: S. aureus ATCC BAA-1720; experiment: MIC, 96-well microtiter broth dilution; assay type: cell-based
[17] = system: E. coli ATCC BAA-2469; experiment: MIC, 96-well microtiter broth dilution; assay type: cell-based; conditions: NDM-1 expressing strain
[18] = system: MRSA strains; experiment: MIC, summary over MRSA strains; assay type: cell-based, S. aureus; conditions: Staphylococcus aureus, read-out: MIC against MRSA
[19] = system: E. coli ATCC 8739; experiment: MIC, 96-well microtiter broth dilution; assay type: cell-based; conditions: Escherichia coli, ATCC8739, read-out: MIC E. coli ATCC 8739
[20] = target: SaFtsZ (Staphylococcus aureus, UniProt P0A031); experiment: SaFtsZ binding affinity assay; parameters: species or system S. aureus
Summary of the method: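 Fluorescence titration at 25 °C in 50 mM Tris–HCl pH 7.4, 50 mM KCl, 2 mM magnesium acetate. Test compound at 3.51 or 3.68 μM titrated with SaFtsZ in 0.4 μM steps (0.4–6.4 μM), equilibrating 2 min per step. Excitation 493 nm, emission 500–700 nm, buffer-titration background subtracted. Kd obtained by nonlinear fit to an independent-site model.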

[21] = system: human renal tubular epithelial cells (HK-2); experiment: CCK-8 cytotoxicity assay; assay type: cell-based; conditions: Epithelial cell, 48 h, read-out: IC50 HK-2
Summary of the method: (§1)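 Cells seeded at 5000 per well and allowed to adhere overnight at 37 °C, then exposed to test compound for 48 h. CCK-8 reagent added for a further 3 h, with absorbance read at 450 nm. Triplicates.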

[22] = target: S. aureus FtsZ (SaFtsZ) (Staphylococcus aureus, UniProt P0A031); experiment: GTPase activity assay; assay type: biochemical
Summary of the method: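 Phosphate-release kit assay: S. aureus FtsZ (7.3 μM) in assay buffer with 1% DMSO vehicle or varied concentrations of test compound. Reaction started with 200 μM GTP and run 30 min at room temperature. Colour reagent added for another 30 min to stop the reaction, and inorganic phosphate read at 620 nm. Triplicates.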

[23] = system: mouse fibroblast cells (L929); experiment: CCK-8 cytotoxicity assay; assay type: cell-based; conditions: L929, 48 h, read-out: IC50 L929
Summary of the method: as §1

[24] = target: T1, S. aureus FtsZ (Staphylococcus aureus, UniProt P0A031); experiment: Light-scattering assay of FtsZ polymerization; assay type: biochemical
T1 sequence (P0A031 1-390): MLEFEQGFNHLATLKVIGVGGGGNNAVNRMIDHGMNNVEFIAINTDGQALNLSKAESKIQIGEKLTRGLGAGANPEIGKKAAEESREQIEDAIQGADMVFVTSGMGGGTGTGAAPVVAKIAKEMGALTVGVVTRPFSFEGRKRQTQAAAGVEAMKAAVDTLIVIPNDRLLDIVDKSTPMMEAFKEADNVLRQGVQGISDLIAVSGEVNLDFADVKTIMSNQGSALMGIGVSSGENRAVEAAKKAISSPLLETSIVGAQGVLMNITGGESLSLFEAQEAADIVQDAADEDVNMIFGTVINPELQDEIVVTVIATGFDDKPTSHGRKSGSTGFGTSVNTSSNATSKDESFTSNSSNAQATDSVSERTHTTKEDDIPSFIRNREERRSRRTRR
Summary of the method: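 S. aureus FtsZ (4 μM) in 50 mM MOPS pH 6.5, preincubated 10 min at 25 °C with 1% DMSO vehicle or test compound. Baseline set after adding 50 mM KCl and 10 mM MgCl2. After 10 min, 1 mM GTP added. 90° light scattering (excitation/emission 600 nm) followed for 25 min, with blank background subtracted. Rate and extent of polymerization calculated. Triplicates.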

[25] = system: human bronchial epithelium cells (16HBE); experiment: CCK-8 cytotoxicity assay; assay type: cell-based; conditions: 48 h, read-out: IC50 16HBE
Summary of the method: as §1

[26] = system: Z-ring in B. subtilis; experiment: Visualization of Z-ring; assay type: cell-based; conditions: 0.5 × MIC, 4 h
Summary of the method: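 B. subtilis carrying IPTG-inducible GFP-FtsZ plasmid grown in LB with 30 μg mL−1 chloramphenicol at 37 °C with shaking; overnight culture diluted to 1% in LB with 40 μM IPTG plus test compound at 0.5 × MIC, 4 h at 37 °C. Cells fixed, resuspended in PBS, placed on 0.1% (w/v) poly-L-lysine-coated slides; imaged by confocal microscopy, 40× oil immersion.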

[27] = system: S. aureus ATCC 29213; experiment: In vitro drug resistance development, serial passage; assay type: cell-based
Summary of the method: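 Serial passage against S. aureus ATCC 29213: culture from the 0.5 × MIC well of the prior MIC plate diluted to 5 × 10^5 CFU mL−1 and exposed to a range of test compound concentrations. MIC read after 24 h at 37 °C. Cycle repeated 35 times. Ciprofloxacin, vancomycin and rifampin passaged in parallel.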

Compound: 2-((E)-4-Hydroxystyryl)-1-methyl-4-((Z)-(3-(3-(piperidin-1-yl)propyl)benzo[d]thiazol-2(3H)-ylidene)methyl)quinolin-1-ium iodide [Compound 4e2]
- MIC S. aureus ATCC BAA-44 [1]: 16 µg/mL
- MIC E. faecalis ATCC 29212 [2]: >64 µg/mL
- MIC B. subtilis 168 [3]: 4 µg/mL
- MIC K. pneumoniae ATCC BAA-2470 [4]: 64 µg/mL
- MIC E. cloacae ATCC BAA-1143 [5]: >64 µg/mL
- MIC E. coli ATCC 25922 [6]: 4 µg/mL
- MIC S. aureus ATCC 43300 ([7]; MRSA): 8 µg/mL
- MIC S. aureus ATCC BAA-1747 ([8]; MRSA): 32 µg/mL
- MIC S. aureus ATCC BAA-41 ([9]; MRSA): 16 µg/mL
- MIC S. epidermidis ATCC 12228 [10]: 8 µg/mL
- MIC E. faecium ATCC 49624 [11]: 16 µg/mL
- MIC P. aeruginosa ATCC BAA-2108 [12]: 64 µg/mL
- MIC S. aureus ATCC 29213 ([13]; Table 2): 16 µg/mL
- MIC A. baumannii ATCC 19606 [14]: >64 µg/mL
- MIC E. faecium ATCC 700221 ([15]; Vancomycin-resistant strain, Table 2): 8 µg/mL
- MIC S. aureus ATCC BAA-1720 ([16]; MRSA): 16 µg/mL
- MIC E. coli ATCC BAA-2469 [17]: 8 µg/mL

Compound: CC1CCN(CCCN2/C(=C/c3cc[n+](C)c4ccccc34)Sc3ccccc32)CC1.[I-] [Compound 4b4, (Z)-1-Methyl-4-((3-(3-(4-methylpiperidin-1-yl)propyl)benzo[d]thiazol-2(3H)-ylidene)methyl)quinolin-1-ium iodide]
- MIC ([2]; Enterococcus faecalis, ATCC29212, read-out: MIC E. faecalis ATCC 29212): 16 µg/mL
- MIC [18]: 1 to 8 µg/mL
- MIC ([6]; Escherichia coli, ATCC25922, read-out: MIC E. coli ATCC 25922): 2 µg/mL
- MIC ([7]; Staphylococcus aureus, ATCC43300|MRSA, read-out: MIC S. aureus ATCC 43300): 8 µg/mL
- MIC [19]: 2 µg/mL
- MIC ([8]; Staphylococcus aureus, ATCCBAA1747|MRSA, read-out: MIC S. aureus ATCC BAA-1747): 4 µg/mL
- MIC ([9]; Staphylococcus aureus, ATCCBAA41|MRSA, read-out: MIC S. aureus ATCC BAA-41): 1 µg/mL
- MIC ([10]; Staphylococcus epidermidis, ATCC12228, read-out: MIC S. epidermidis ATCC 12228): 0.25 µg/mL
- Kd [20]: 3.23 µM
- MIC ([11]; Enterococcus faecium, ATCC49624, read-out: MIC E. faecium ATCC 49624): 8 µg/mL
- IC50 [21]: 18.6 µg/mL
- MIC ([13]; ATCC29213): 2 µg/mL
- MIC ([13]; ATCC29213, read-out: MIC S. aureus ATCC 29213): 2 µg/mL
- MIC ([13]; ATCC29213, read-out: S. aureus ATCC 29213 (MIC)): 2 µg/mL
- Effect on GTPase activity of SaFtsZ [22]: did not show any effect
- MIC ([15]; Enterococcus faecium, ATCC700221): 16 µg/mL
- MIC ([15]; read-out: MIC against VRE): 2 to 16 µg/mL
- IC50 [23]: 23.4 µg/mL
- Effect on FtsZ polymerization at a concentration gradient ([24]; 0.125–0.5 μg mL^−1): enhance FtsZ polymerization in a dose-dependent manner
- Light scattering signal compared to control (FtsZ polymerization) ([24]; same concentration, 0.125 μg mL^−1): significant increase in light scattering signal
- IC50 [25]: 20.2 µg/mL
- Effect on Z-ring formation (GFP-FtsZ localization) [26]: promoted the mislocalization of the FtsZ protein
- MIC ([16]; Staphylococcus aureus, ATCCBAA1720|MRSA, read-out: MIC S. aureus ATCC BAA-1720): 8 µg/mL
- Increase of MIC after 35 passages [27]: 8 fold
